Measurements reported in article PMC6300136 (Cancer chemotherapy and pharmacology, 2011).
Several values for one entry are separate records, joined by “and”; a condition that tells them apart may be missing. Identical values can stand only once. Entries after “also recorded” stand apart in the source; their conditions may differ. Like-named read-outs stand apart in the source and are kept apart here.

Key:
tumor cell growth = settings: inhibition of tumor cell growth in vitro; cited from earlier work
[1] = cited from earlier work
[2] = Plasma ultrafiltrate pharmacokinetics of satraplatin; assay type: in vivo, rhesus monkeys (Macaca mulatta)
How it was run: (§1)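 Five adult male rhesus monkeys (7.3–14.9 kg) were fasted ≥6 h before and 2 h after dosing and given IV ondansetron 0.1 mg/kg (max 2 mg) beforehand. A single dose of test compound, 6 mg/kg (human equivalent 120 mg/m2) in 5% DMSO/0.9% saline, was infused over 1 h through a central venous catheter, with IV fluid hydration during and after.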

[3] = Tolerability of a single IV dose of satraplatin in non-human primates; assay type: in vivo, rhesus monkeys (Macaca mulatta); settings: single 120 mg/m^2 (6 mg/kg) IV dose over 1 h in NHP
How it was run: as §1

[4] = assay type: in vivo, rhesus monkeys (Macaca mulatta)
How it was run: as §1

[5] = Stability of satraplatin spiked plasma at room temperature; assay type: in vitro ADME
[6] = brain microdialysis in the same NHP model; cited from earlier work
[7] = carboplatin administration every 4 weeks; cited from earlier work
[8] = cited from earlier work; remark: listed apart in the source
[9] = plasma UF, individual animal, 6 mg/kg IV over 1 h, 6 mg/kg
[10] = CSF from intralumbar catheter, animal 1, 6 mg/kg IV over 1 h

For `N.NC1CCCCC1.[Cl-].[Cl-].[Pt+2]` [JM-118], the “potency relative to parent drug satraplatin” value (tumor cell growth) is given as “up to 16 fold”.

In the case of `CC(=O)[O][Pt]([NH2])([Cl])([Cl])([NH]C1CCCCC1)[O]C(C)=O` [Satraplatin, (OC-6–43)-bis(acetato)amminedichloro(cyclohexylamine)platinum], the accumulation factor ([1]; daily dosing in clinical trials) is listed as ≤ 4.1, the half-life ([1]; human phase I trials after oral dosing, mean) is listed as 7 h and the “AUC0–24h in NHP after IV relative to humans at equivalent oral doses” value ([2]; plasma UF exposure, NHP IV versus human oral) is listed as “approximately 20 fold”. For the same molecule, the Tmax ([2]; plasma UF, individual animal, 6 mg/kg (120 mg/m^2) IV over 1 h, time after start of infusion, 6 mg/kg) was 1.1 h and 1.0 h and 0.5 h, the “AUC0–48h” value [2, 9] was 33.2 µM·h and 27.4 µM·h and 22.6 µM·h and 29.2 µM·h and the Cmax [2, 9] was 10.6 µM and 10.4 µM and 5.7 µM and 6.9 µM and 8.3 µM. For the same molecule, the Cl ([2]; plasma UF, individual animal, dose/AUC0–inf, 6 mg/kg IV over 1 h) was 0.34 L/h/kg and 0.31 L/h/kg and 0.37 L/h/kg and 0.36 L/h/kg, the T½ ([2]; plasma UF, individual animal, terminal half-life, 6 mg/kg IV over 1 h, 6 mg/kg) was 13.4 h and 19.5 h and 18.8 h and 17.4 h and 25 h and the “Cl, median (range)” value ([2]; plasma UF, median (range) of 5 NHP) was 0.36 (0.31–0.37) l/h/kg. The “AUC0–48h, median (range)” value ([2]; plasma UF, median (range) of 5 NHP, 6 mg/kg IV over 1 h) was 29.2 (22.6–33.2) μM h, the “Tmax, median (range)” value ([2]; plasma UF, median (range) of 5 NHP, 6 mg/kg IV over 1 h, after start of infusion) was 1.0 (0.5–1.1) h and the “AUC0–inf, median (range)” value ([2]; plasma UF, median (range) of 5 NHP, extrapolated to infinity) was 32.1 (24.7–38.2) μM h. For the same molecule, the “T½, median (range)” value ([2]; plasma UF, median (range) of 5 NHP, terminal half-life) was 18.8 (13.4–25) h, the Tolerability [3] was “well tolerated; also recorded: no adverse clinical or laboratory sequelae” and the Cmax [4, 10] was 620 nM. For the same molecule, the Tmax [4, 10] was 1.1 h, the “Ratio AUC0–48h CSF: AUC0–48h plasma UF” value ([4]; CSF penetration, individual animal, 6 mg/kg IV over 1 h, 6 mg/kg) was 7.4% and 4.6% and 2.2% and 3.9% and the “AUC0–48h” value ([4]; CSF, individual animal, 6 mg/kg IV over 1 h, 6 mg/kg) was 2.43 µM·h and 1.26 µM·h and 0.49 µM·h and 1.14 µM·h. For the same molecule, the “AUC0–48h, median (range)” value ([4]; CSF, median (range) of NHP) was 1.2 (0.49–2.43) μM h, the “AUC0–48 for CSF, median (range)” value ([4]; CSF, median, unit as printed in the results text) was 1.2 µM and the “CSF penetration (Ratio AUC0–48h CSF: AUC0–48h plasma UF), median (range)” value ([4]; median (range) of NHP) was 4.3 (2.2–7.4) %. For the same molecule, the Cmax ([4]; read-out: Cmax, median (range), CSF, median (range) of NHP) was 90 nM and the “stability of spiked plasma” value [5] was “at least 2 h”.

For `N.N.O=C([O-])C1(C(=O)[O-])CCC1.[Pt+2]` [carboplatin], the CNS penetration [6] is given as < 5%, the incidence of anaphylaxis [7] is given as ≤ 22% and the CSF penetration ([8]; non-human primate model) is given as 2.6%.

In the case of `N.N.[Cl][Pt][Cl]` [cisplatin], the CSF penetration ([8]; in vivo) is listed as 3.7%.
